Reference: ChEMBL document CHEMBL3124885, “Discovery of 7-tetrahydropyran-2-yl chromans: β-site amyloid precursor protein cleaving enzyme 1 (BACE1) inhibitors that reduce amyloid β-protein (Aβ) in the central nervous system” (J Med Chem, 2014)

Experiments:
[1] = Drug uptake in Hartley guinea pig CSF at 60 mg/kg, po measured at 3 hrs; type: ADME, organism-based, Cavia porcellus, Cerebrospinal fluid; set-up: dose 60 mg/kg, route oral; details: read-out: Drug uptake
In short: (§1)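 Male Hartley guinea pigs, oral dosing (CMC/Tween/citrate suspension or PEG/EtOH/H₂O solution), six or eight animals per cohort; CSF drug concentration (nM) measured at each time point.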

[2] = Ratio of unbound drug level in brain to plasma in Hartley guinea pig at 60 mg/kg, po measured at 5 hrs; type: ADME, organism-based, Cavia porcellus; set-up: dose 60 mg/kg, route oral; details: brain and plasma (unbound), read-out: K(p,uu,brain)
In short: (§2)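 Male Hartley guinea pigs given single oral doses of 30, 60 or 100 mg/kg in 1% CMC/0.5% Tween/5 mM citrate in H₂O, 6–8 animals per cohort. Plasma, brain and CSF sampled at 1–12 h; free brain to free plasma ratio computed.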

Brain [3] = experiment: Fraction unbound in Sprague-Dawley rat brain at 60 mg/kg, po measured at 1 hr; type: ADME, organism-based; set-up: dose 60 mg/kg, route oral; details: in vivo
In short: (§3)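 Male Sprague–Dawley rats dosed 60 mg/kg po in 1% CMC/0.5% Tween/5 mM citrate in H₂O; plasma, brain and CSF taken at 1, 3, 5, 8 and 12 h; unbound plasma and brain levels and their ratio determined.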

[4] = Drug uptake in Hartley guinea pig CSF at 100 mg/kg, po measured at 3 hrs; type: ADME, organism-based, Cavia porcellus, Cerebrospinal fluid; set-up: dose 100 mg/kg, route oral; details: read-out: Drug uptake; in short: as §1
[5] = Fraction unbound in Hartley guinea pig brain at 100 mg/kg, po measured at 3 hrs; type: ADME, organism-based, Cavia porcellus; set-up: dose 100 mg/kg, route oral; details: in vivo
Plasma [6] = experiment: Unbound plasma concentration in cynomolgus monkey at 0.5 mg/kg, iv and 100 mg/kg, po measured at 2 hrs; type: ADME, organism-based, Macaca fascicularis; details: in vivo
In short: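 Female cynomolgus monkeys, three per dosing route, received 0.5 mg/kg iv and 100 mg/kg po. Unbound plasma concentration was reported at 2 h and 4 h post-dose.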

Brain [7] = experiment: Fraction unbound in Sprague-Dawley rat brain at 60 mg/kg, po measured at 12 hrs; type: ADME, organism-based; set-up: dose 60 mg/kg, route oral; details: in vivo; in short: as §3
[8] = Ratio of unbound drug level in brain to plasma in Hartley guinea pig at 30 mg/kg, po measured at 3 hrs; type: ADME, organism-based, Cavia porcellus; set-up: dose 30 mg/kg, route oral; details: brain and plasma (unbound), read-out: K(p,uu,brain); in short: as §2
[9] = Drug uptake in Hartley guinea pig CSF at 60 mg/kg, po measured at 5 hrs; type: ADME, organism-based, Cavia porcellus, Cerebrospinal fluid; set-up: dose 60 mg/kg, route oral; details: read-out: Drug uptake; in short: as §1
[10] = Drug uptake in Sprague-Dawley rat CSF at 60 mg/kg, po measured at 3 hrs; type: ADME, organism-based, Cerebrospinal fluid; set-up: dose 60 mg/kg, route oral; details: read-out: Drug uptake
In short: (§4)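 Male Sprague−Dawley rats dosed orally at 60 mg/kg in 1% CMC/0.5% Tween/5 mM citrate in H₂O; CSF compound concentration (nM) at 1–12 h.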

Plasma [11] = experiment: Unbound plasma concentration in Sprague-Dawley rat at 60 mg/kg, po measured at 1 hr; type: ADME, organism-based; set-up: dose 60 mg/kg, route oral; details: in vivo
In short: (§5)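 Male Sprague-Dawley rats were given a single 60 mg/kg oral dose in 1% CMC/0.5% Tween/5 mM citrate in H₂O. Free plasma concentration was determined at 1, 3, 5, 8 and 12 h. Brain, CSF and CSF Aβ₁₋₄₀ were sampled at the same times.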

[12] = Fraction unbound in Hartley guinea pig brain at 60 mg/kg, po measured at 5 hrs; type: ADME, organism-based, Cavia porcellus; set-up: dose 60 mg/kg, route oral; details: in vivo
Plasma [13] = experiment: Unbound plasma concentration in Sprague-Dawley rat at 60 mg/kg, po measured at 8 hrs; type: ADME, organism-based; set-up: dose 60 mg/kg, route oral; details: in vivo; in short: as §5
[14] = Drug uptake in cynomolgus monkey CSF at 0.5 mg/kg, iv and 100 mg/kg, po measured at 2 hrs; type: ADME, organism-based, Macaca fascicularis, Cerebrospinal fluid; details: read-out: Drug uptake
In short: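 Female cynomolgus monkeys, 3 per dosing route; iv formulation PEG400/EtOH/water (40/10/50) solution; oral suspension in 1% CMC, 0.5% Tween 80, 5 mM citrate buffer; CSF concentration measured.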

[15] = Drug uptake in Sprague-Dawley rat CSF at 60 mg/kg, po measured at 8 hrs; type: ADME, organism-based, Cerebrospinal fluid; set-up: dose 60 mg/kg, route oral; details: read-out: Drug uptake; in short: as §4
[16] = Drug uptake in Sprague-Dawley rat CSF at 60 mg/kg, po measured at 1 hr; type: ADME, organism-based, Cerebrospinal fluid; set-up: dose 60 mg/kg, route oral; details: read-out: Drug uptake; in short: as §4
[17] = Ratio of unbound drug level in brain to plasma in Hartley guinea pig at 60 mg/kg, po measured at 8 hrs; type: ADME, organism-based, Cavia porcellus; set-up: dose 60 mg/kg, route oral; details: brain and plasma (unbound), read-out: K(p,uu,brain); in short: as §2
[18] = Ratio of unbound drug level in brain to plasma in Sprague-Dawley rat at 60 mg/kg, po measured at 1 hr; type: ADME, organism-based; set-up: dose 60 mg/kg, route oral; details: brain and plasma (unbound), read-out: K(p,uu,brain); in short: as §3
Plasma [19] = experiment: Unbound plasma concentration in Sprague-Dawley rat at 60 mg/kg, po measured at 12 hrs; type: ADME, organism-based; set-up: dose 60 mg/kg, route oral; details: in vivo; in short: as §5
[20] = Ratio of unbound drug level in brain to plasma in CD-1 mouse measured at 4 hrs; type: ADME; details: CD-1, mouse, read-out: K(p,uu,brain)
In short: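 Male CD-1 mice given 10 mg/kg po, 3 per cohort; plasma and brain collected at 1 and 4 h. Free brain/plasma ratio from unbound concentrations; coverage ratio = free brain concentration divided by HEK293 Aβ₁₋₄₀ cell IC50.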

[21] = Unbound plasma concentration in Hartley guinea pig at 60 mg/kg, po measured at 3 hrs; type: ADME, organism-based, Cavia porcellus; set-up: dose 60 mg/kg, route oral; details: in vivo
In short: (§6)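 Male Hartley guinea pigs were dosed orally at 30, 60 or 100 mg/kg, with six or eight animals per cohort. The vehicle was either a suspension in 1% CMC/0.5% Tween/5 mM citrate in H₂O or a 40/10/50 PEG/EtOH/H₂O solution, depending on compound. Unbound plasma concentration was sampled at 1–12 h post-dose alongside brain, CSF and CSF Aβ₁₋₄₀.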

[22] = Ratio of unbound drug level in brain to plasma in Hartley guinea pig at 60 mg/kg, po measured at 1 hr; type: ADME, organism-based, Cavia porcellus; set-up: dose 60 mg/kg, route oral; details: brain and plasma (unbound), read-out: K(p,uu,brain); in short: as §2
Rattus norvegicus = experiment: Hepatic clearance in Sprague-Dawley rat at 3 mg/kg, iv; type: ADME, organism-based, Liver; set-up: dose 3 mg/kg, route intravenous; details: in vivo
In short: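 Male Sprague–Dawley rats, 3 per cohort, iv 3 mg/kg in 30% captisol/5 mM citrate in saline; po 60 mg/kg in 1% CMC/0.5% Tween/5 mM citrate in H₂O.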

[23] = Drug uptake in Sprague-Dawley rat CSF at 60 mg/kg, po measured at 5 hrs; type: ADME, organism-based, Cerebrospinal fluid; set-up: dose 60 mg/kg, route oral; details: read-out: Drug uptake; in short: as §4
[24] = Unbound plasma concentration in Hartley guinea pig at 60 mg/kg, po measured at 1 hr; type: ADME, organism-based, Cavia porcellus; set-up: dose 60 mg/kg, route oral; details: in vivo; in short: as §6
[25] = Unbound plasma concentration in Hartley guinea pig at 30 mg/kg, po measured at 3 hrs; type: ADME, organism-based, Cavia porcellus; set-up: dose 30 mg/kg, route oral; details: in vivo; in short: as §6
[26] = Drug uptake in Hartley guinea pig CSF at 30 mg/kg, po measured at 3 hrs; type: ADME, organism-based, Cavia porcellus, Cerebrospinal fluid; set-up: dose 30 mg/kg, route oral; details: read-out: Drug uptake; in short: as §1
[27] = Fraction unbound in Hartley guinea pig brain at 60 mg/kg, po measured at 3 hrs; type: ADME, organism-based, Cavia porcellus; set-up: dose 60 mg/kg, route oral; details: in vivo
[28] = Intrinsic clearance in CD-1 mouse hepatocytes at 2 uM after 60 to 120 mins; type: ADME, cell-based, Hepatocyte; details: read-out: CLH
Cynomolgus monkey = experiment: Hepatic clearance in cynomolgus monkey at 0.5 mg/kg, iv; type: ADME, organism-based, Macaca fascicularis, Liver; set-up: dose 0.5 mg/kg, route intravenous; details: in vivo
[29] = Fraction unbound in Hartley guinea pig brain at 60 mg/kg, po measured at 12 hrs; type: ADME, organism-based, Cavia porcellus; set-up: dose 60 mg/kg, route oral; details: in vivo
[30] = Drug uptake in Hartley guinea pig CSF at 60 mg/kg, po measured at 1 hr; type: ADME, organism-based, Cavia porcellus, Cerebrospinal fluid; set-up: dose 60 mg/kg, route oral; details: read-out: Drug uptake; in short: as §1
Plasma [31] = experiment: Unbound plasma concentration in CD-1 mouse at 3 mg/kg, iv and 10 mg/kg, po measured at 4 hrs; type: ADME, organism-based; details: in vivo
In short: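 Male CD-1 mice, 3 per cohort, dosed 3 mg/kg iv and 10 mg/kg po; plasma drawn at 1 and 4 h, brains harvested from oral groups only. Formulations varied by compound: 40% PEG 400/10% EtOH/50% H₂O; 30% captisol in H₂O; iv 50 mM citrate in saline (pH 4); po 1% CMC/0.5% Tween/5 mM citrate in H₂O.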

[32] = Drug uptake in Hartley guinea pig CSF at 60 mg/kg, po measured at 8 hrs; type: ADME, organism-based, Cavia porcellus, Cerebrospinal fluid; set-up: dose 60 mg/kg, route oral; details: read-out: Drug uptake; in short: as §1

concentration at 3 h [1]: 23 nM
Kp uu at 5 h [2]: 1.7
Drug uptake(free) (Brain [3]): 68 nM
concentration at 3 h [4]: 56 nM
Drug uptake(free) [5]: 50 nM
Cp(f) (Plasma [6]): 3200 nM
Drug uptake(free) (Brain [7]): 46 nM
Kp uu at 3 h [8]: 1.6
concentration at 5 h [9]: 6.9 nM
concentration at 3 h [10]: 150 nM
Cp(f) (Plasma [11]): 3100 nM
Drug uptake(free) [12]: 12 nM
Cp(f) (Plasma [13]): 1700 nM
concentration at 2 h [14]: 110 nM
concentration at 8 h [15]: 130 nM
concentration at 1 h [16]: 290 nM
Kp uu at 8 h [17]: > 1.7
Kp uu at 1 h [18]: 0.022
Cp(f) (Plasma [19]): 960 nM
Kp uu at 4 h [20]: 0.19
Cp(f) [21]: 23 nM
Kp uu at 1 h [22]: 0.14
CLH (Rattus norvegicus): 30 mL/min/kg
concentration at 5 h [23]: 200 nM
Cp(f) [24]: 140 nM
Cp(f) [25]: 5.8 nM
concentration at 3 h [26]: 9.9 nM
Drug uptake(free) [27]: 34 nM
CLint scaled at 2 µM [28]: 36 mL/min/kg
CLH (Cynomolgus monkey): 22 mL/min/kg
Drug uptake(free) [29]: 11 nM
concentration at 1 h [30]: 69 nM
Cp(f) (Plasma [31]): 78 nM
concentration at 8 h [32]: 1.6 nM
Structure (SMILES): CN1C(=O)[C@]2(N=C1N)c1cc(-c3cccnc3F)ccc1O[C@H]1CCOC[C@@H]12
